Here are results for one molecule from ChEMBL document CHEMBL1139444, “Oxazolidinone: search for highly potent antibacterial” (2004).

What all share (type): functional
The subject of experiment [1] is Bacillus cereus. The experiment in a line: Minimum inhibitory concentration against Bacillus cereus MTCC 430. In a few lines: (§1)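 Microbroth dilution MIC determination, with results expressed in μg/mL. Where run in triplicate, the highest MIC of the three replicates is the value reported.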
Experiment [2] has as its system Enterococcus faecalis. The experiment in a line: Minimum inhibitory concentration against Enterococcus faecalis ATCC 14506. In a few lines:
as §1

In experiment [3] the test system is Enterococcus faecalis. In words: Minimum inhibitory concentration against Enterococcus faecalis MTCC 439. In a few lines: as §1
The subject of experiment [4] is Klebsiella pneumoniae. The experiment in a line: Minimum inhibitory concentration against Klebsiella pneumoniae ATCC 10031. The method in brief: as §1
Experiment [5] concerns Staphylococcus epidermidis. The experiment in a line: Minimum inhibitory concentration against Staphylococcus epidermidis MTCC 155. The method in brief:
as §1

In experiment [6] the test system is Staphylococcus aureus. The experiment in a line: Minimum inhibitory concentration against Staphylococcus aureus MTCC 96. In a few lines: as §1
Experiment [7] relates to Staphylococcus aureus. The experiment in a line: Minimum inhibitory concentration against Staphylococcus aureus ATCC 25923. The method in brief: as §1
Experiment [8] concerns Staphylococcus aureus. In words: Minimum inhibitory concentration against Staphylococcus aureus ATCC 29213. In a few lines: as §1
In experiment [9] the test system is Bacillus pumilus. In words: Minimum inhibitory concentration against Bacillus pumilus MTCC 1607. The method in brief:
as §1

Experiment [10] relates to Staphylococcus aureus. In words: Minimum inhibitory concentration against Staphylococcus aureus ATCC 14154. The method in brief:
as §1

Experiment [11] deals with Streptococcus pyogenes. In words: Minimum inhibitory concentration against Streptococcus pyogenes MTCC 442. The method in brief:
as §1

Values after ≈ are worked out from the molar mass of the structure shown.

One may read the MIC as the lowest concentration that inhibits growth of the organism. The low end stands for greater potency, the high end for weaker potency. Consider `N=C(S)NC[C@H]1CN(c2ccc(N3CCN(C(=O)/C=C/c4ccc5c(c4)OCO5)CC3)c(F)c2)C(=O)O1`, for which the MIC in experiment [1] is 1 µg/mL (≈ 1.9 µM); in experiment [2], 0.5 µg/mL (≈ 0.948 µM); in [3], 0.25 µg/mL (≈ 0.474 µM); in experiment [4], > 16 µg/mL; in experiment [5], 0.25 µg/mL (≈ 0.474 µM); in [6], 1 µg/mL (≈ 1.9 µM). The MIC in experiment [7] turned out to be 2 µg/mL (≈ 3.79 µM); in [8], 2 µg/mL (≈ 3.79 µM); in experiment [9], 1 µg/mL (≈ 1.9 µM); in [10] it was 1 µg/mL (≈ 1.9 µM); in experiment [11], 0.5 µg/mL (≈ 0.948 µM).
